Tested on: not listed separately
Test: Drug uptake in SEB-stimulated human CD25 negative cells assessed as mean fluorescence intensity at 5 x 10^-8 M preincubated for 20 mins followed by growth in photosensitizer-free media for 30 mins by flow cytometric analysis relative to control
Settings: 0.5 h, 0.05 µM; call rule not given here

**Q.** Which Flu intensity does the source give for `CN1CCC(C)(C)c2cc3c(-c4ccc(C(=O)N5CCCCC5)s4)c4ccc(=[N+](C)C)cc-4[se]c3cc21.[Cl-]` here?
**A.** 900 a.u.

**Q.** For `CN1CCC(C)(C)c2cc3c(-c4ccc(C(=S)N5CCCCC5)s4)c4ccc(=[N+](C)C)cc-4[se]c3cc21.[Cl-]`, which Flu intensity is on record?
**A.** 10500 a.u.

Tested on: not listed separately
Test: Drug extrusion in SEB-stimulated human CD25 negative cells assessed as mean fluorescence intensity at 5 x 10^-8 M preincubated for 20 mins followed by growth in photosensitizer-free media for 30 mins by flow cytometric analysis relative to control
Settings: 0.5 h, 0.05 µM

**Q.** For `CN1CCC(C)(C)c2cc3c(-c4ccc(C(=O)N5CCCCC5)s4)c4ccc(=[N+](C)C)cc-4[se]c3cc21.[Cl-]`, which Flu intensity is on record?
**A.** 270 a.u.

**Q.** For `CN1CCC(C)(C)c2cc3c(-c4ccc(C(=S)N5CCCCC5)s4)c4ccc(=[N+](C)C)cc-4[se]c3cc21.[Cl-]`, which Flu intensity is on record?
**A.** 4800 a.u.

Tested on: HuT78
Settings: human, hut78, 0.5 h, 0.075 µM

**Q.** With `CN1CCC(C)(C)c2cc3c(-c4ccc(C(=O)N5CCCCC5)s4)c4ccc(=[N+](C)C)cc-4[se]c3cc21.[Cl-]` as the molecule, how does the Flu intensity read?
**A.** 15300 a.u.

**Q.** Which Flu intensity does the source give for `CN1CCC(C)(C)c2cc3c(-c4ccc(C(=S)N5CCCCC5)s4)c4ccc(=[N+](C)C)cc-4[se]c3cc21.[Cl-]` here?
**A.** 39300 a.u.

Tested on: not listed separately
Test: Drug extrusion in SEB-stimulated human CD25 positive cells assessed as mean fluorescence intensity at 5 x 10^-8 M preincubated for 20 mins followed by growth in photosensitizer-free media for 30 mins by flow cytometric analysis relative to control
Settings: 0.5 h, 0.05 µM

**Q.** For `CN1CCC(C)(C)c2cc3c(-c4ccc(C(=O)N5CCCCC5)s4)c4ccc(=[N+](C)C)cc-4[se]c3cc21.[Cl-]`, which Flu intensity is on record?
**A.** 3110 a.u.

**Q.** Which Flu intensity does the source give for `CN1CCC(C)(C)c2cc3c(-c4ccc(C(=S)N5CCCCC5)s4)c4ccc(=[N+](C)C)cc-4[se]c3cc21.[Cl-]` here?
**A.** 32200 a.u.

Tested on: not listed separately
Test: Drug uptake in human HUT78 cell mitochondria by MTG-based bright field microscopic analysis
Type: ADME
Settings: not given
In short: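 HUT-78 cells (5×10^5 in 0.5 mL medium) were incubated 15 min with 2×10^-7 M dye together with 5×10^-7 M MitoTracker Green. They were centrifuged and analysed by ImageStream imaging flow cytometry, with MTG excited at 488 nm (480–560 nm channel) and dye excited at 561 nm (642–745 nm channel). Colocalisation was given as the bright detail similarity score, mean ± SD over cells.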

**Q.** Which Drug uptake does the source give for `CN1CCC(C)(C)c2cc3c(-c4ccc(C(=O)N5CCCCC5)s4)c4ccc(=[N+](C)C)cc-4[se]c3cc21.[Cl-]` here?
**A.** Active

**Q.** Which Drug uptake does the source give for `CN1CCC(C)(C)c2cc3c(-c4ccc(C(=S)N5CCCCC5)s4)c4ccc(=[N+](C)C)cc-4[se]c3cc21.[Cl-]` here?
**A.** Active

Tested on: not listed separately
Test: Drug uptake in SEB-stimulated human CD25 positive cells assessed as mean fluorescence intensity at 5 x 10^-8 M preincubated for 20 mins followed by growth in photosensitizer-free media for 30 mins by flow cytometric analysis relative to control
Settings: 0.5 h, 0.05 µM

**Q.** Which Flu intensity does the source give for `CN1CCC(C)(C)c2cc3c(-c4ccc(C(=O)N5CCCCC5)s4)c4ccc(=[N+](C)C)cc-4[se]c3cc21.[Cl-]` here?
**A.** 5390 a.u.

**Q.** Which Flu intensity does the source give for `CN1CCC(C)(C)c2cc3c(-c4ccc(C(=S)N5CCCCC5)s4)c4ccc(=[N+](C)C)cc-4[se]c3cc21.[Cl-]` here?
**A.** 45800 a.u.

Tested on: HuT78
Settings: human, hut78, 0.5 h, 0.075 µM
Remark: another data set of the same source

**Q.** Which Flu intensity does the source give for `CN1CCC(C)(C)c2cc3c(-c4ccc(C(=O)N5CCCCC5)s4)c4ccc(=[N+](C)C)cc-4[se]c3cc21.[Cl-]` here?
**A.** 5270 a.u.

**Q.** With `CN1CCC(C)(C)c2cc3c(-c4ccc(C(=S)N5CCCCC5)s4)c4ccc(=[N+](C)C)cc-4[se]c3cc21.[Cl-]` as the molecule, how does the Flu intensity read?
**A.** 37600 a.u.
